Reference: ChEMBL document CHEMBL4052671, “Design, synthesis, and evaluation of DNA topoisomerase II-targeted nucleosides” (Bioorg Med Chem, 2017)
The source made the active and inactive calls. The calls are words filed in the database; no cut-off is given here.

Experiments:
[1] = target: T1, DNA topoisomerase 2-alpha (Homo sapiens, UniProt P11388); experiment: Inhibition of recombinant human DNA topoisomerase-2alpha assessed as decrease in relaxation of supercoiled pBR322 DNA after 30 mins by ethidium bromide staining based agarose gel electrophoresis
[2] = target: T1, DNA topoisomerase 2-alpha; experiment: Inhibition of recombinant human DNA topoisomerase-2alpha assessed as decrease in relaxation of supercoiled pBR322 DNA at […] after 30 mins by ethidium bromide staining based agarose gel electrophoresis relative to control
Summary of the method: (§1)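 Topo II relaxation of supercoiled pBR322 (198 ng) with 1 U enzyme, 50 mM Tris-HCl pH 8, 120 mM KCl, 10 mM MgCl2, 0.5 mM ATP, 0.5 mM DTT, drug in <10% DMSO; 37 °C for 30 min; products run on 1% agarose in TAE, ethidium-stained, scanned; supercoiled DNA area quantified.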

[3] = target: T1, DNA topoisomerase 2-alpha; experiment: Inhibition of recombinant human DNA topoisomerase-2alpha assessed as decrease in relaxation of supercoiled pBR322 DNA at 200 uM after 30 mins by ethidium bromide staining based agarose gel electrophoresis relative to control; summary of the method: as §1

T1 sequence (P11388 whole entry): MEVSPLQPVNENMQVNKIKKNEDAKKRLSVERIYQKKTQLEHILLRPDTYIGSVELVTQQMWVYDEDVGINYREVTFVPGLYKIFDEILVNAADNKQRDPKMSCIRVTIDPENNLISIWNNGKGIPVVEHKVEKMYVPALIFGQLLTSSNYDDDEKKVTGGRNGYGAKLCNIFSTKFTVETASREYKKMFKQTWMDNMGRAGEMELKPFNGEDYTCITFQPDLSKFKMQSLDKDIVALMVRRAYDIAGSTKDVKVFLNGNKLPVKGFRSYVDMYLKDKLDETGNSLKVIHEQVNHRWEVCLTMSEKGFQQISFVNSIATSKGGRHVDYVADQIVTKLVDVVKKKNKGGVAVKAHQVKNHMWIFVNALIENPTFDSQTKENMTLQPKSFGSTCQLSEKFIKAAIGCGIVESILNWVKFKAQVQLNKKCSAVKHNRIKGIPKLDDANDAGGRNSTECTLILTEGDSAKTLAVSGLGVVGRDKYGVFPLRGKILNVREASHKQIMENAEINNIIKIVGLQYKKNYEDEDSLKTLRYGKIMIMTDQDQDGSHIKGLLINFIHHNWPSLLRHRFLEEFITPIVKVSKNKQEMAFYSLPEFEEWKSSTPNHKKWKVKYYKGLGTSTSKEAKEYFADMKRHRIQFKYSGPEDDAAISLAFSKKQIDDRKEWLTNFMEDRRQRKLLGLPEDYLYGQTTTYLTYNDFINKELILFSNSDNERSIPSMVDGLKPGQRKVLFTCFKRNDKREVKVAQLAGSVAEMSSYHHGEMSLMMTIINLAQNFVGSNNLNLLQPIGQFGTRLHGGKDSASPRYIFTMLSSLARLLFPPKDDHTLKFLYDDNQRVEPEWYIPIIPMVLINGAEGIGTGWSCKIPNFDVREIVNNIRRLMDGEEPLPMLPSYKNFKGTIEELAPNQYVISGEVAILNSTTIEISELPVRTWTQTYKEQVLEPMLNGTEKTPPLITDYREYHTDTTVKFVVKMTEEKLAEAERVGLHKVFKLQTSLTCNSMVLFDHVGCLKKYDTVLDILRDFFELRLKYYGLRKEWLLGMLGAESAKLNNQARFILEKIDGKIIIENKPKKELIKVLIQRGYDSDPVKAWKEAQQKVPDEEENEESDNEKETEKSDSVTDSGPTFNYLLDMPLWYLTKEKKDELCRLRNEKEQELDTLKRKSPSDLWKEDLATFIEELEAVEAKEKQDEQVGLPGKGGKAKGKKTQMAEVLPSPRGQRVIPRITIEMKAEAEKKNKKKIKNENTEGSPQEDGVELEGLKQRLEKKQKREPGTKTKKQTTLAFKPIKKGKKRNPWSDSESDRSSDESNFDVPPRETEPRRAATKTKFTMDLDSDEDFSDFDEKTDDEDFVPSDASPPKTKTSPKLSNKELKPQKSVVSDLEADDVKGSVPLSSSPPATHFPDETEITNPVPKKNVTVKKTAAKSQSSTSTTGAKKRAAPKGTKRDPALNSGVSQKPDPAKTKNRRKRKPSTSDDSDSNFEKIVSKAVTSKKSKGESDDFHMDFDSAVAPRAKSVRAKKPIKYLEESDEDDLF

Structure (SMILES) | IC50 [1] | inhibition [2] | inhibition [3]
COc1ccc(C[C@H]2CC(=O)O[C@@H]2CO)cc1OC |  | inactive | 
COc1ccc(C2([C@H]3CC(=O)O[C@@H]3CO)SCCCS2)cc1OC | > 200 µM | 19.8% | 
COc1ccc(C2([C@H]3CC(=O)O[C@@H]3CO[Si](C)(C)C(C)(C)C)SCCCS2)cc1OC | 55.7 µM |  | 
Cc1cn([C@H]2C[C@H](CC3=CC(=O)C(=O)C=C3)[C@@H](CO[Si](C)(C)C(C)(C)C)O2)c(=O)[nH]c1=O | 2.43 µM |  | 

Further lines, results first:

IC50 [1] | inhibition [2] | inhibition [3] | Structure (SMILES)
89.2 µM |  |  | COc1ccc(C[C@H]2C[C@@H](n3cc(C)c(=O)[nH]c3=O)O[C@@H]2CO[Si](C)(C)C(C)(C)C)cc1OC
> 200 µM | 23.7% | inactive | COc1ccc(C[C@H]2C[C@H](n3cc(C)c(=O)[nH]c3=O)O[C@@H]2CO)cc1OC
 | inactive |  | COc1ccc(C[C@H]2C[C@@H](n3cc(C)c(=O)[nH]c3=O)O[C@@H]2CO)cc1OC
